Measured values: the EternaBench riboswitch data

Test system: MS2 coat protein
Experiment: apparent Kd, MS2 coat protein; higher = weaker binding; RNA-MaP array; FMN 200 µM where present
Outline: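 On Illumina sequencing-chip clusters, designs were transcribed by stalled E. coli RNA polymerase and titrated with SNAP-549-labelled MS2 coat protein (0.7 or 1.5 nM, doubling to 3 µM), without and then with constant ligand, in 100 mM Tris-HCl pH 7.5, 80 mM KCl, 4 mM MgCl2, BSA, DTT, yeast tRNA and Tween-20. Apparent Kd is the median of filtered per-cluster curve fits to green signal normalised to red-channel RNA signal and control-cluster median Fmax.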

[1] = designed as: ON switch for flavin mononucleotide, no ligand
[2] = ligand present: flavin mononucleotide, designed as: ON switch for flavin mononucleotide
[3] = designed as: OFF switch for flavin mononucleotide, no ligand
[4] = ligand present: flavin mononucleotide, designed as: OFF switch for flavin mononucleotide

Sequence	apparent Kd [1] [nM]	apparent Kd [2] [nM]	apparent Kd [3] [nM]	apparent Kd [4] [nM]
GCAGCUAAUAUUAUACAUGAGGAUCACCCAUGUUACAUGAGUAAGGAUAUUGAUGAUUAUAUAAACAAGAAGGUACGAAGCUGC	14.9	7.85		
GCAGCUCCUGACAUGAGGAUCACCCAUGUUUAAUUAUUAAAUCAGGAUAUCCUUUCGAAACGAAAGGAGAAGGGAUAAGCUGCU	4.81	4.94		
GCAGGAUAAGUGAGGAUAUACCUAUGGAUACAUAGGUAGAAGGUACAUGAGGAUCACCCAUGUUCCUCACCUGC			9.54	10.1
GCAGGAUAAGUGAGGAUAUACCUCUGGAUACAGAGGUAGAAGGCACAUGAGGAUCACCCAUGUCUAUCACCUGC			16	41.3
GCAGGUUAAGUCAGGAUAUACCUAUGGAUACAUAGGUAGAAGGGACAUGAGGAUCACCCAUGUGUCUCGCCUGC			87.8	148
GCAGUAAAUAAAUGCACAUGAGGAUCACCCAUGUGGGAGGCACAGGAUAUCGCAUCAUAGCGGUGCGAGAAGGGUGAUAAUCUC	346	72.3		
GCAGUAAAUAAAUGCACAUGAGGAUCACCCAUGUGGGAGGCACAGGAUAUCGUAUCAUAGUGGUACGAGAAGGGUGAUAAUCUC	425	84.4		
GCAUCCAAUGUGAGGAUAUACCUCUGGAUACAGAGGUAGAAGGCACAUGAGGAUCACCCAUGUUACUAGGAUGC			20.8	44.4
GCAUGCGUUCGAGGAUAUCGGUGAGAAACGGAACGAGAAGGCGAUAGAAUGUCUCAUCUUAUGAACAUGAGGAUCACCCAUGUA	32.7	31.6		
GCAUGCUCCGAGGAUAUCGAAGCUAAUUAUGCACGAGAAGGCGGAACAUGAGGAUCACCCAUGUGAUGCCUAAA				29.4
GCAUGUAAGUAGAAGGGCAGAUAUUUUGAUACUGCAGGAUAUGCAGAAUCAUAUCCACAUGAUAACAUGAGGAUCACCCAUGUA			32.7	25.6
GCAUUUAAUACAGGAUAUGUAAGUAUACAUUAGAUUGGUAUAGUCACAACAACAGAAGGGUAGAACAUGAGGAUCACCCAUGUA	97.3	62.9		
GCCAGAGCAGGAUAUCUAUAUUAUCACAUGAGGAUCACCCAUGUCCAGCGAAAGCUGGAGGGAGAAGGGCUCUGGC			73.2	33.8
GCCAGGAUGUAAGGAUAUGCUGAGGAUAACUCAGCAGAAGGUACAUGAGGAUCACCCAUGUAAUCCAAUAAUAAAUAACCUGGC			11.8	23.8
GCCAGGCAUGUAGGAUAUCCAUUGCGUCGCGAUGGAGAAGGGCAACACACAUGAGGAUCACCCAUGUGGUCACCCAUGUCGUGU			217	225
GCCAGGGAUUCAGGAUAUAUUAGCCGAGGCCGAGUAGAAGGGAAAUCCUGACAUGAGGAUCACCCAUGUCGACCCGCCUUCCUC	20.5	21.1		
GCCAUCACAUGAGGAUAUGCUCCCGUUUCGGGAGCAGAAGGCAUGUCAUAAGACAUGAGGAUCACCCAUGUAGUUAAGAUGGCA	375	13.3		
GCCAUCACAUGAGGAUAUGCUCCCGUUUCGGGAGCAGAAGGCGUGUCAUUAGACAUGAGGAUCACCCAUGUAGUUAAGAUGGCA	667	22.8		
GCCAUCAUAUGAGGAUAUGACACCGAAACGGUGUCAGAAGGCAUGUCGAUAGACAUGAGGAUCACCCAUGUAUUAAUGAUGGCA	1090	95.1		
GCCAUCGCAUGAGGAUAUGCUCCGGUUUCCGGAGCAGAAGGCAUGUAAUAAAACAUGAGGAUCACCCAUGUAGUUAAGAUGGCA	7.94	6		
GCCAUCGCAUGAGGAUAUGGCACCGUUGCGGUGCCAGAAGGCAUGUCAAAUGACAUGAGGAUCACCCAUGUAGUUAAGAUGGCA	218	13.8		

Sequence	apparent Kd [1] [nM]	apparent Kd [2] [nM]	apparent Kd [3] [nM]	apparent Kd [4] [nM]
GCCAUCGCGUGAGGAUAUGCUCCGGUUUCCGGAGCAGAAGGCAUGUCAUAAGACAUGAGGAUCACCCAUGUAGUCAAGAUGGCA	270	11.4		
GCCAUCGUAUGAGGAUAUGGCACCGAAACGGUGCCAGAAGGCAUGUCAAUCGACAUGAGGAUCACCCAUGUGUUAUCGAUGGCA	305	25.1		
GCCAUCGUAUGAGGAUAUGGCACCGAAACGGUGCCAGAAGGCAUGUCGAUAGACAUGAGGAUCACCCAUGUAUUAACGAUGGCA	1120	117		
GCCAUCGUAUGAGGAUAUGGCGCCGAAACGGUGCCAGAAGGCAUGUCAAUAGACAUGAGGAUCACCCAUGUGUUAUCGAUGGCA	134	11.9		
GCCAUCUCAUGAGGAUAUGCUCCUGUUUCGGGAGCAGAAGGCAUGUCAUAAGACAUGAGGAUCACCCAUGUAGUUAAGAUGGCA	256	11.3		
GCCCGCCUAGCAGGAUAUACAGGUUGGCGGACAUGAGGAUCACCCAUGUAAGGCUACAUACACUUGUAGAAGGGUUGGGUGUCC	93.4	33.7		
GCCGAAAAUGUGAGGAUAUACCUAUGGAAACAUAGGUAGAAGGCACAUGAGGAUCACCCAUGUGUCCAAACGGC			19.9	64.6
GCCGAAAGUGUGAGGAUAUACCUAUGGAUACAUAGGUAGAAGGCACAUGAGGAUCACCCAUGUCCAAUAACGGC			205	647
GCCGCCCGAUCUGGCUUUUGGGCUAGAAGGGCAUAUGUGGUCCAGGACAUGAGGAUCACCCAUGUGCAGGAUAUAGCCCACCAC			13.7	24.1
GCCGGAUUUGUGAGGAUAUACCUAUGGAUACAUAGGUAGAAGGCACAUGAGGAUCACCCAUGUUCCUCACCGGC			33	288
GCCGGUUCCCUAGGAUAUGUACAUGAGGAUCACCCAUGUGCCUCUAGAGCCGGAACAGGGCAUGUACAGAAGGAGGGUCGACCC				8.03
GCCGUGAUAGCAGGAUAUGCUCCGGUUGCUCAUACAUGAGGAUCACCCAUGUCACGUGCGGUGGUGCAGAAGGGUUGAAGCGAA	748	219		
GCCUAACAUGAGGAUCACCCAUGUCGUGGGUUGUUAGGAUAUGGACCGCAAAACGCGGUACCAGAAGGAAUAGAAA	555	297		
GCCUCACAUGAGGAUCACCCAUGUCAGGAUAUAGGAGGCGAUAGAAAUCCUACCGCCGCUAGAAGGGACUGGCA			39.8	91.2
GCCUCAUAGUAGAAGGGACUUCGGCUGUUAAGCAUCAUCUCCAUUUCACAUGAGGAUCACCCAUGUCAGGAUAUACUAAGAGGC			10.3	24.9
GCCUGCUGGCGAGGAUAUUCUGUGCGGUUCCGGCUCGUGUCUGUUACAUGAGGAUCACCCAUGUGGGAGAAGGUGUCUGCGGCC			7.66	8.34
GCCUUACCGGUCAGGAUAUACACCCGUCACUCCUUGUAGAAGGGACAUGAGGAUCACCCAUGUACAUUACAUUG			31.1	29.2
GCCUUACCGGUCAGGAUAUACAUUUGUCACUCCUUGUAGAAGGGACAUGAGGAUCACCCAUGUACAUUACAUUC			29	28.6
GCCUUAUCCGUCAGGAUAUACAGUUGUUAGUUGUUGUAGAAGGGACAUGAGGAUCACCCAUGUACAUUACAUUG			21.2	22.6
GCCUUAUCUGUCAGGAUAUACAUUUUUUUUUUUUUGUAGAAGGGACAUGAGGAUCACCCAUGUACAUUACAUUG			42.4	42.9
GCGAAGAACGAGAAGGCCACAACAUGAGGAUCACCCAUGUCGUGGAGUAUUGGAGGAUAUCGUUAGGCGUCUCAUGAGGACAUA			5.92	5.66
